≈ marks a conversion by molar mass, not a printed value. Calls of active or inactive are those of the source. The rule behind the calls is not given here. *1 amine or outer side, *2 acyl side, *3 side chain or, on linkers, in order; H or OH if unused. Where a SMILES comes first, the peptide text is derived from it. [ ]: non-standard residue; d: D form. The star is where a group is joined. X1 = C/C(=N\OCC(=O)[*:2])c1ccc(N[*:1])cc1; Benzoyl(5-Br-2-OH) = O=C(c1cc(Br)ccc1O)*
Assays:
[1] = test system: Mycobacterium tuberculosis; assay: Antimycobacterial activity against isoniazid and rifampicin resistant Mycobacterium tuberculosis A8 ATCC 35822 assessed as reduction in bacterial growth after 28 days by serial dilution method; type: functional; conditions: A8 ATCC 35822, 672 h, time 28 day
Method in brief: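 Broth MIC in Sula semisynthetic medium, pH 6.5; 4-week incubation, with 21-day values […] where indicated. Drug-free inoculated bacteria served as growth control. MIC also expressed as drug content (µg/mL) = MIC (µM) × average SAL molar mass × number of SAL per conjugate / 1000.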

[2] = test system: Mycobacterium tuberculosis; assay: Antimycobacterial activity against isoniazid and rifampicin resistant Mycobacterium tuberculosis A8 ATCC 35822 assessed as reduction in colony forming unit after 28 days by serial dilution method; type: functional, organism-based; conditions: time 28.0 day
Method in brief: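 After the 4-week MIC incubation in Sula semisynthetic medium (pH 6.5), growth inhibition confirmed by plating on Löwenstein-Jensen solid medium and counting colony forming units.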

SMILES: O=C(Nc1ccc(Cl)c(Cl)c1)c1cc(Cl)ccc1O
- MIC [1]: 1.6 µM (≈ 0.507 µg/mL)

SMILES: O=C(Nc1ccc(C(F)(F)F)cc1)c1cc(Cl)ccc1O
- MIC [1]: 1.6 µM (≈ 0.505 µg/mL)

SMILES: O=C(Nc1ccc(C(F)(F)F)cc1)c1cc(Br)ccc1O
- MIC [1]: 2.8 µM (≈ 1.01 µg/mL)

SMILES: CC(=O)c1ccc(NC(=O)c2cc(Cl)ccc2O)cc1
- MIC [1]: 17.3 µM (≈ 5.01 µg/mL)
- Activity [2]: Active

SMILES: O=C(Nc1ccc(Cl)c(Cl)c1)c1cc(Br)ccc1O
- MIC [1]: 2.8 µM (≈ 1.01 µg/mL)

SMILES: C/C(=N\OCC(=O)NCC(=O)N[C@@H](Cc1ccccc1)C(=O)N[C@@H](CC(C)C)C(=O)NCC(=O)N[C@H](C(=O)N[C@@H](CCCCN)C(=O)N1CCC[C@H]1C(=O)N1CCC[C@H]1C(=O)N[C@@H](CCCNC(=N)N)C(=O)O)[C@@H](C)O)c1ccc(NC(=O)c2cc(Br)ccc2O)cc1
- MIC [1]: 73.5 µM (≈ 100 µg/mL)

SMILES: C/C(=N\OCC(=O)N[C@H](C(=O)N[C@@H](CCCCN)C(=O)N1CCC[C@H]1C(=O)N1CCC[C@H]1C(=O)N[C@@H](CCCNC(=N)N)C(=O)O)[C@@H](C)O)c1ccc(NC(=O)c2cc(Br)ccc2O)cc1
- MIC [1]: 101 µM (≈ 100 µg/mL)

SMILES: O=Cc1ccc(O)c(C(=O)Nc2ccc(C(F)(F)F)cc2)c1
- MIC [1]: 64.7 µM (≈ 20 µg/mL)
- Activity [2]: Active

SMILES: CC(=O)c1ccc(NC(=O)c2cc(Br)ccc2O)cc1
- MIC [1]: 15 µM (≈ 5.01 µg/mL)
- Activity [2]: Active

SMILES: C/C(=N\OCC(=O)NCC(=O)N[C@@H](Cc1ccccc1)C(=O)N[C@@H](CC(C)C)C(=O)NCC(=O)N[C@H](C(=O)N[C@@H](CCCCN)C(=O)N1CCC[C@H]1C(=O)N[C@@H](CCCNC(=N)N)C(=O)O)[C@@H](C)O)c1ccc(NC(=O)c2cc(Br)ccc2O)cc1
- MIC [1]: 79.1 µM (≈ 100 µg/mL)

SMILES: C/C(=N\OCC(=O)NCC(=O)N[C@@H](Cc1ccccc1)C(=O)N[C@@H](CC(C)C)C(=O)NCC(=O)N[C@H](C(=O)N[C@@H](CCCCN)C(=O)N1CCC[C@H]1C(=O)N[C@@H](CCCCN)C(=O)NCC(N)=O)[C@@H](C)O)c1ccc(NC(=O)c2cc(Br)ccc2O)cc1 ({Benzoyl(5-Br-2-OH)}-[X1]GFLGTKPKG-NH2)
- MIC [1]: 77.4 µM (≈ 100 µg/mL)
- Activity [2]: Active

SMILES: C/C(=N\OCC(=O)NCC(=O)N[C@@H](Cc1ccccc1)C(=O)N[C@@H](CC(C)C)C(=O)NCC(=O)N[C@H](C(=O)N[C@@H](CCCCN)C(=O)N1CCC[C@H]1C(=O)N[C@@H](CCCCN)C(=O)NCC(=O)O)[C@@H](C)O)c1ccc(NC(=O)c2cc(Br)ccc2O)cc1 ({Benzoyl(5-Br-2-OH)}-[X1]GFLGTKPKG-OH)
- MIC [1]: 77.3 µM (≈ 100 µg/mL)
- Activity [2]: Active

SMILES: C/C(=N\OCC(=O)N[C@H](C(=O)N[C@@H](CCCCN)C(=O)N1CCC[C@H]1C(=O)N[C@@H](CCCCN)C(=O)NCC(N)=O)[C@@H](C)O)c1ccc(NC(=O)c2cc(Br)ccc2O)cc1 ({Benzoyl(5-Br-2-OH)}-[X1]TKPKG-NH2)
- MIC [1]: 109 µM (≈ 100 µg/mL)
- Activity [2]: Active

SMILES: C/C(=N\OCC(=O)N[C@H](C(=O)N[C@@H](CCCCN)C(=O)N1CCC[C@H]1C(=O)N[C@@H](CCCCN)C(=O)NCC(=O)O)[C@@H](C)O)c1ccc(NC(=O)c2cc(Br)ccc2O)cc1 ({Benzoyl(5-Br-2-OH)}-[X1]TKPKG-OH)
- MIC [1]: 109 µM (≈ 100 µg/mL)
- Activity [2]: Active

SMILES: C/C(=N\OCC(=O)N[C@H](C(=O)N[C@@H](CCCCN)C(=O)N1CCC[C@H]1C(=O)N[C@@H](CCCNC(=N)N)C(=O)O)[C@@H](C)O)c1ccc(NC(=O)c2cc(Br)ccc2O)cc1 ({Benzoyl(5-Br-2-OH)}-[X1]TKPR-OH)
- MIC [1]: 112 µM (≈ 100 µg/mL)
- Activity [2]: Active

SMILES: NNC(=O)c1ccncc1 [ISONIAZID]
- MIC [1]: 7.3 µM (≈ 1 µg/mL)
- Activity [2]: Active
